SMILES strings stand for the structures. In brackets after ≈: the same amount, converted by molar mass. Activity calls are given as the source filed them. Where only a bound is given, the exact number is not on record here.

The subject of assay [1] is Enterococcus faecium. Description: Antibacterial activity against Enterococcus faecium NCTC12204 assessed as generation of drug resistance at 2 times MIC measured after 48 hrs by agar-based microbroth dilution method. (In general: Broth dilution looks for growth in wells or tubes with falling amounts of substance.)
Assay [2] deals with Enterococcus faecalis. The assay is described as follows: Antibacterial activity against vancomycin resistant Enterococcus faecalis NCTC12201 measured after overnight incubation by microbroth dilution method. It is filed as functional. The method, boiled down: (§1)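 Microbroth dilution: DMSO stocks diluted in water, 2-fold series. Overnight TSB cultures back-diluted to OD 0.01 and mixed 1:1 with compound. Incubated overnight at 37 °C; MIC taken as lowest concentration without visible growth (<0.1 OD600). Run in duplicate; matching DMSO levels checked for effect on growth.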

Assay [3] deals with Pseudomonas aeruginosa. The assay is described as follows: Antibacterial activity against Pseudomonas aeruginosa PAO1 measured after overnight incubation in presence of phenylalanine arginine beta-naphthylamide by microbroth dilution method. It is filed as functional. The method, boiled down: (§2)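 Microbroth dilution MIC. Compound DMSO stocks were diluted in water as a 2-fold series. Overnight TSB cultures were back-diluted to OD 0.01 and mixed 1:1 with compound. Plates were incubated overnight at 37 °C. MIC was the lowest concentration without visible growth (<0.1 OD600), run in duplicate.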

The subject of assay [4] is Staphylococcus aureus. Description: Antibacterial activity against methicillin sensitive Staphylococcus aureus NCTC 6571 measured after overnight incubation by microbroth dilution method. It is filed as functional. The method, boiled down: as §1
In assay [5] the test system is Pseudomonas aeruginosa. The assay is described as follows: Antibacterial activity against Pseudomonas aeruginosa NCTC13437 measured after overnight incubation in presence of phenylalanine arginine beta-naphthylamide by microbroth dilution method. It is filed as functional. Put shortly:
as §2

Assay [6] relates to Acinetobacter baumannii. Description: Antibacterial activity against Acinetobacter baumannii AYE measured after overnight incubation in presence of phenylalanine arginine beta-naphthylamide by microbroth dilution method. It is filed as functional. The method, boiled down:
as §2

In assay [7] the test system is Pseudomonas aeruginosa. Description: Antibacterial activity against Pseudomonas aeruginosa NCTC13437 measured after overnight incubation in presence of polymyxin B nonapeptide by microbroth dilution method. It is filed as functional.
In assay [8] the test system is Klebsiella pneumoniae. The assay is described as follows: Antibacterial activity against Klebsiella pneumoniae M6 measured after overnight incubation in presence of phenylalanine arginine beta-naphthylamide by microbroth dilution method. It is filed as functional. Put shortly: as §2
Assay [9] deals with Staphylococcus aureus. The assay is described as follows: Antibacterial activity against methicillin resistant Staphylococcus aureus NCTC13616 measured after overnight incubation by microbroth dilution method. It is filed as functional. Put shortly:
as §1

Assay [10] relates to Pseudomonas aeruginosa. Description: Antibacterial activity against Pseudomonas aeruginosa PAO1 measured after overnight incubation in presence of polymyxin B nonapeptide by microbroth dilution method. It is filed as functional.
In assay [11] the test system is Enterococcus faecalis. The assay is described as follows: Antibacterial activity against vancomycin sensitive Enterococcus faecalis NCTC775 measured after overnight incubation by microbroth dilution method. It is filed as functional. Put shortly:
as §1

The test system of assay [12] is HeLa. The assay is described as follows: Cytotoxicity again human HeLa cells measured after 24 hrs by XTT assay. It is filed as cell-based. Put shortly: (§3)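 Cells were grown in EMEM with glutamine, 10% FBS and non-essential amino acids at 37 °C, 10% CO2. Seeding was 1 x 10^5 cells/mL (HEK293) or 4 x 10^4 cells/mL (HeLa), then 24 h adherence. Doubling compound dilutions were applied for 24 h. XTT/PMS was added for 4 h in the dark, with absorbance read at 450 nm. Untreated cells were the 100% control and water-treated cells the 0% control; IC50 was fitted.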

The nature of assay [13]: Inhibition of Staphylococcus aureus DNA gyrase subunit A2B2 using relaxed pBR322 DNA as substrate measured after 30 mins in presence of ATP by ethidium bromide-based gel electrophoresis. Put shortly:
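Supercoiling assay with S. aureus wild-type or S84L gyrase and relaxed pBR322, with or without varying compound, at 37 °C for 30 min. The reaction was stopped with STEB and extracted with chloroform:isoamyl alcohol (24:1). The aqueous phase was run on a 1% agarose gel and the supercoiled band quantified. IC50 came from at least three independent replicates.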

For assay [14], the system named is Acinetobacter baumannii. Description: Antibacterial activity against Acinetobacter baumannii AYE measured after overnight incubation by microbroth dilution method. It is filed as functional. Put shortly: as §2
The test system of assay [15] is Klebsiella pneumoniae. The assay is described as follows: Antibacterial activity against Klebsiella pneumoniae M6 measured after overnight incubation by microbroth dilution method. It is filed as functional. The method, boiled down: as §2
The subject of assay [16] is Klebsiella pneumoniae. The assay is described as follows: Antibacterial activity against Klebsiella pneumoniae NCTC13368 measured after overnight incubation in presence of polymyxin B nonapeptide by microbroth dilution method. It is filed as functional.
The test system of assay [17] is Pseudomonas aeruginosa. Description: Antibacterial activity against Pseudomonas aeruginosa NCTC13437 measured after overnight incubation by microbroth dilution method. It is filed as functional. The method, boiled down: as §2
For assay [18], the target named is DNA gyrase (Staphylococcus aureus, UniProt P0A0K8+P20831, S84L). The assay is described as follows: Inhibition of Staphylococcus aureus DNA gyrase S84L mutant. It is filed as protein-complex assay.
The test system of assay [19] is HEK293. The assay is described as follows: Cytotoxicity again human HEK293 cells measured after 24 hrs by XTT assay. The note with it: HEK293, 24 h. It is filed as cell-based. Put shortly:
as §3

Assay [20] has as its system Klebsiella pneumoniae. Description: Antibacterial activity against Klebsiella pneumoniae M6 measured after overnight incubation in presence of polymyxin B nonapeptide by microbroth dilution method. It is filed as functional.
The subject of assay [21] is Acinetobacter baumannii. The assay is described as follows: Antibacterial activity against Acinetobacter baumannii ATCC 17978 measured after overnight incubation in presence of polymyxin B nonapeptide by microbroth dilution method. It is filed as functional.
Assay [22] has as its system Staphylococcus aureus. Description: Antibacterial activity against methicillin resistant Staphylococcus aureus NCTC13277 measured after overnight incubation by microbroth dilution method. It is filed as functional. The method, boiled down:
as §1

Assay [23] relates to Acinetobacter baumannii. Description: Antibacterial activity against Acinetobacter baumannii ATCC 17978 measured after overnight incubation in presence of phenylalanine arginine beta-naphthylamide by microbroth dilution method. It is filed as functional. The method, boiled down:
as §2

The subject of assay [24] is Escherichia coli. The assay is described as follows: Antibacterial activity against Escherichia coli NCTC12923 measured after overnight incubation by microbroth dilution method. It is filed as functional. Put shortly:
as §2

Assay [25] deals with Pseudomonas aeruginosa. Description: Antibacterial activity against Pseudomonas aeruginosa PAO1 measured after overnight incubation by microbroth dilution method. It is filed as functional. The method, boiled down:
as §2

For assay [26], the system named is Klebsiella pneumoniae. The assay is described as follows: Antibacterial activity against Klebsiella pneumoniae NCTC13368 measured after overnight incubation by microbroth dilution method. It is filed as functional. Put shortly: as §2
Assay [27] concerns Enterococcus faecalis. The assay is described as follows: Bacteriostatic activity against vancomycin resistant Enterococcus feacalis NCTC12204 at 4 times MIC measured at 0 to 24 hrs by time kill assay.
The test system of assay [28] is Klebsiella pneumoniae. The assay is described as follows: Antibacterial activity against Klebsiella pneumoniae NCTC13368 measured after overnight incubation in presence of phenylalanine arginine beta-naphthylamide by microbroth dilution method. It is filed as functional. Put shortly:
as §2

The subject of assay [29] is Staphylococcus aureus. The assay is described as follows: Antibacterial activity against Staphylococcus aureus NCTC13616 assessed as generation of drug resistance at 2 times MIC measured after 48 hrs by agar-based microbroth dilution method. It is filed as functional. The method, boiled down: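 Agar method: exponentially growing bacteria, in known numbers, plated on agar with doubling compound concentrations at and above the MIC; incubated 48 hours. Colonies growing above the MIC were picked and re-tested by microbroth MIC for raised resistance. Resistance frequency reported at 2xMIC.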

Assay [30] relates to Acinetobacter baumannii. The assay is described as follows: Antibacterial activity against Acinetobacter baumannii ATCC 17978 measured after overnight incubation by microbroth dilution method. It is filed as functional. The method, boiled down:
as §2

Assay [31] has as its system Acinetobacter baumannii. The assay is described as follows: Antibacterial activity against Acinetobacter baumannii AYE measured after overnight incubation in presence of polymyxin B nonapeptide by microbroth dilution method. It is filed as functional.
Assay [32] deals with Enterococcus faecalis. Description: Antibacterial activity against vancomycin resistant Enterococcus faecalis NCTC12204 measured after overnight incubation by microbroth dilution method. It is filed as functional. Put shortly: as §1
Assay [33] deals with Escherichia coli. The assay is described as follows: Antibacterial activity against Escherichia coli NCTC12923 measured after overnight incubation in presence of phenylalanine arginine beta-naphthylamide by microbroth dilution method. It is filed as functional. Put shortly: as §2
The subject of assay [34] is Staphylococcus aureus. Description: Bacteriostatic activity against methicillin resistant Staphylococcus aureus NCTC13616 at 4 times MIC measured at 0 to 24 hrs by time kill assay.
In assay [35] the test system is Escherichia coli. The assay is described as follows: Antibacterial activity against Escherichia coli NCTC12923 measured after overnight incubation in presence of polymyxin B nonapeptide by microbroth dilution method. It is filed as functional.
Assay [36] has as its target Topoisomerase IV (Staphylococcus aureus, UniProt P0C1S7+P0C1U9). The assay is described as follows: Inhibition of Staphylococcus aureus topoisomerase-4 expressed in Escherichia coli assessed as relaxation of pBR322 substrate measured after 30 mins by agarose gel electrophoresis.

For orientation: MIC means the smallest concentration in the dilution series that meets the test's criterion for growth inhibition. As a reminder, the IC50 is the concentration that gives 50% inhibition. Take `Cc1c(CNC2CCCCCC2)cc(-c2ccc(Cl)cc2)n1-c1ccc(C(C)C)cc1`: the Activity in assay [1] is on record as less than 9.4e-08; in assay [29], less than 7.6e-08. Besides, the MIC is 2 µg/mL (≈ 4.6 µM) in [2]; 128 µg/mL in [3]; 4 µg/mL (≈ 9.19 µM) in [4]; greater than 128 µg/mL in [5]; 4 µg/mL in assay [6]; 16 µg/mL in assay [7]. In addition, the minimal inhibitory concentration (MIC) in assay [8] is greater than 128 µg/mL; in assay [9] it was 4 µg/mL (≈ 9.19 µM); in assay [10], 16 µg/mL; in assay [11] it was 2 µg/mL (≈ 4.6 µM); in assay [14] it was greater than 128 µg/mL; in [15] it was greater than 128 µg/mL. The MIC in assay [16] is greater than 128 µg/mL; in assay [17], greater than 128 µg/mL; in [20] it was greater than 128 µg/mL; in [21], 2 µg/mL; in assay [22] it was 4 µg/mL (≈ 9.19 µM); in assay [23], 4 µg/mL. Also, the MIC in assay [24] was greater than 128 µg/mL; in assay [25], greater than 128 µg/mL; in assay [26], greater than 128 µg/mL; in assay [28], greater than 128 µg/mL; in assay [30] it was 32 µg/mL (≈ 73.6 µM); in [31], 4 µg/mL. The MIC in assay [32] is 2 µg/mL (≈ 4.6 µM); in assay [33], 8 µg/mL; in assay [35] it was 2 µg/mL. In addition, the IC50 is 1.95 to 2.83 µg/mL (≈ 4.48 to 6.5 µM) in assay [12], 15.49 µg/mL in assay [13], 43.7 µM in assay [18] and 1.95 to 2.83 µg/mL (≈ 4.48 to 6.5 µM) in assay [19]. Besides, the result in [27] and in assay [34] was Active.
For the compound `Cc1c(CNCc2ccccc2)cc(-c2ccc(Cl)cc2)n1-c1ccc(Cl)cc1`, the MIC in assay [2] is 4 µg/mL (≈ 9.49 µM); in assay [4], 8 µg/mL (≈ 19 µM); in [7], greater than 128 µg/mL; in [9], 8 µg/mL (≈ 19 µM); in assay [10] it was greater than 128 µg/mL; in assay [11], 4 µg/mL (≈ 9.49 µM). The MIC in assay [14] was greater than 128 µg/mL; in assay [15] it was greater than 128 µg/mL; in [16], greater than 128 µg/mL; in assay [17], greater than 128 µg/mL; in [20], 32 µg/mL; in assay [21], 16 µg/mL. In addition, the MIC was 4 µg/mL (≈ 9.49 µM) in [22]; greater than 128 µg/mL in [24]; greater than 128 µg/mL in assay [25]; greater than 128 µg/mL in assay [26]; greater than 128 µg/mL in assay [30]; 16 µg/mL in assay [31]. The MIC in assay [35] is greater than 128 µg/mL.
`C[C@H]1COc2c(N3CCN(C)CC3)c(F)cc3c(=O)c(C(=O)O)cn1c23.C[C@H]1COc2c(N3CCN(C)CC3)c(F)cc3c(=O)c(C(=O)O)cn1c23.O` [LEVOFLOXACIN]: the values for the Activity in assay [1] and in assay [29] were 7.08e-06 and 1.87e-05, respectively. Also, the MIC in assay [2] was 1 µg/mL; in assay [4] it was 0.12 µg/mL; in assay [9], 8 µg/mL; in [11], 1 µg/mL; in assay [15], 0.12 µg/mL; in [22], 8 µg/mL. The minimum inhibitory concentration (MIC) in [24] is less than 0.12 µg/mL; in assay [30], 0.12 µg/mL; in [32], 0.5 µg/mL. In addition, the values for the IC50 in assay [13] and in assay [36] were 8.71 µg/mL and 9.85 µM, respectively.

Values taken from ChEMBL document CHEMBL4359823, “Switching on the activity of 1,5-diaryl-pyrrole derivatives against drug-resistant ESKAPE bacteria: Structure-activity relationships and mode of action studies” (Eur J Med Chem, 2019).
